Assay results as given in ChEMBL document CHEMBL1152436, “Synthesis, biological evaluation, and three-dimensional in silico pharmacophore model for sigma(1) receptor ligands based on a series of substituted benzo[d]oxazol-2(3H)-one derivatives” (J Med Chem, 2009).

How the values were obtained:
[1] = biological target: Sigma non-opioid intracellular receptor 1 (Rattus norvegicus, UniProt Q9R0C9); assay: Displacement of [3H](+)-pentazocine from sigma1 receptor in rat liver membrane by liquid scintillation counting; type: cell membranes
Sigma non-opioid intracellular receptor 1, sequence (Q9R0C9 whole entry): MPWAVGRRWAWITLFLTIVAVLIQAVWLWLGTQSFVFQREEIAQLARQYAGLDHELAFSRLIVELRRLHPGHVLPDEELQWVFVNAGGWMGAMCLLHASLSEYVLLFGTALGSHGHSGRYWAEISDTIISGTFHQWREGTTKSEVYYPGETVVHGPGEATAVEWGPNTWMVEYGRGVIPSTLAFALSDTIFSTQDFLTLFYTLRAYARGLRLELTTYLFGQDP

[2] = Displacement of [3H]DTG from sigma2 receptor in rat liver membrane by liquid scintillation counting; type: cell membranes
Method in brief: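 Rat liver homogenate (150 μg) incubated 120 min at room temperature with 3 nM [3H]DTG in 50 mM Tris-HCl pH 8.0. σ1 sites masked with 100 nM (+)-pentazocine; nonspecific binding with 10 μM haloperidol. At least 11 ligand concentrations, 0.1% final DMSO. Filtration on PEI-soaked GF/B filters. IC50 and nH from four-parameter fit, 2–4 determinations in duplicate, mean ± SEM.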

Row | Compound | Ki [1] | Ki [2]
1 | Cc1ccccc1CN1CCC(Cn2c(=O)oc3ccccc32)CC1 | 29.8 nM | 
2 | Cc1ccc(CN2CCC(Cn3c(=O)oc4ccccc43)CC2)cc1 | 3.07 nM | 
3 | Cc1ccc(CN(C)CCCn2c(=O)oc3ccccc32)cc1 | 871 nM | 991 nM
4 | COc1ccccc1CN(C)CCCn1c(=O)oc2ccccc21 | 1950 nM | 192 nM
5 | COc1ccc(CN(C)CCCn2c(=O)oc3ccccc32)cc1 | 83 nM | 2600 nM
6 | Cc1ccc(CN(C)CCCCn2c(=O)oc3ccccc32)cc1 | 97 nM | 22.9 nM
7 | CN(CCCn1c(=O)oc2ccccc21)Cc1ccccc1Cl | 2490 nM | 456 nM
8 | Cc1ccc(CN2CCC(C(=O)Nc3ccccc3)CC2)cc1 | 105 nM | 
9 | CN(CCCCn1c(=O)oc2ccccc21)Cc1ccccc1Cl | 843 nM | 37.4 nM
10 | CN(CCCCn1c(=O)oc2ccccc21)Cc1ccc(Cl)cc1 |  | 36.2 nM
11 | CN(CCCCn1c(=O)oc2ccccc21)Cc1cccc(Cl)c1 | 302 nM | 
12 | O=C(Nc1ccccc1)C1CCN(Cc2ccccc2)CC1 | 48.1 nM | 
13 | CN(CCCn1c(=O)oc2ccccc21)Cc1cccc(Cl)c1 | 3230 nM | 1120 nM
14 | CN(CCCCn1c(=O)oc2ccccc21)Cc1ccccc1 |  | 120 nM
15 | COc1ccc(CN(C)CCCCn2c(=O)oc3ccccc32)cc1 | 21 nM | 20.8 nM
16 | O=C(Nc1ccccc1)C1CCN(Cc2ccc(Cl)cc2)CC1 | 45 nM | 
17 | COc1ccccc1CN(C)CCCCn1c(=O)oc2ccccc21 | 594 nM | 
18 | CN(CCCn1c(=O)oc2ccccc21)Cc1ccc(Cl)cc1 |  | 456 nM
19 | Cc1ccc(CN2CCC(C(=O)NCc3ccccc3)CC2)cc1 | 69.4 nM | 
20 | Cc1ccc(CN(C)CCCCn2c(=O)oc3ccccc32)c(C)c1 | 239 nM | 6.94 nM
21 | Cc1cccc(CN(C)CCCCn2c(=O)oc3ccccc32)c1 | 102 nM | 31.8 nM
22 | Cc1cccc(CN(C)CCCn2c(=O)oc3ccccc32)c1 | 1830 nM | 2720 nM
23 | CN(CCCn1c(=O)oc2ccccc21)Cc1ccccc1 |  | 1120 nM
24 | Cc1ccccc1CN(C)CCCn1c(=O)oc2ccccc21 | 901 nM | 1350 nM
25 | COc1cccc(CN(C)CCCn2c(=O)oc3ccccc32)c1 | 8550 nM | 2130 nM
26 | Cc1ccc(CN(C)CCCn2c(=O)oc3ccccc32)c(C)c1 | 1830 nM | 2060 nM
27 | COc1cccc(CN(C)CCCCn2c(=O)oc3ccccc32)c1 | 297 nM | 187 nM
28 | CC(C)=CCN1CC[C@]2(C)c3cc(O)ccc3C[C@H]1[C@H]2C [(+)-PENTAZOCINE] |  | 327 nM
29 | Cc1ccccc1NC(=N)Nc1ccccc1C [DITOLYLGUANIDINE] |  | 130 nM
30 | O=C(CCCN1CCC(O)(c2ccc(Cl)cc2)CC1)c1ccc(F)cc1 [HALOPERIDOL] |  | 235 nM
